High-throughput results as filed in PubChem.
Sampled rows, rich in hits. Any-hit rate of the full collection: about 2.5%.
MEKK3 PB1 HTS: raises or lowers MEK5 binding to the human MEKK3 PB1 domain; hit rate 1.4% among 290,000; Q99759; binding response (% of control), % at 10 µM; bead-based flow cytometry, Alexa488-MEK5 binding to MEKK3; actives lie on both sides; 0 = blocked by unlabeled MEK5, 100 = vehicle;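 active = binding response more than 3 SD above or below the average of its plate-row segment, actives on both sides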;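 also: Alexa488 bead fluorescence after subtracting the streptavidin-only scavenger bead signal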
MEKK2mut PB1 HTS: signal of MEK5 binding to mutant human MEKK2 PB1 domain. bead flow cytometry, Alexa488-MEK5 binding to MEKK2 mutant. percent response, % at 10 µM. hit rate 0.35% among 290,000; in the data active = percent response above about 24%, passing the limit was not always enough
T cell HTS: T cell immune modulation candidate; 2C CD8+ T cell-vesicle binding, flow cytometry; active compounds read low; response (vesicle binding), % at 7 µM; hit rate 0.068% among 330,000; AID 2052;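 active = response, share of CD8 T cells binding vesicles, and their 90th percentile fluorescence all below set limits, cut at about 80% in these data, passing the limit was not always enough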;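 also: values below 100% mean blocked vesicle binding to the CD8+ T cells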
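Also added: QL9-peptide-loaded Drosophila micro-vesicles bearing Ld, ICAM-1 and B7-1; Test system: purified 2C TCR transgenic mouse naive CD8+ T cells; Measured by: cytometric PE anti-B7-1 and Alexa647 anti-CD8 signals after 1% paraformaldehyde fixation; Timing: binding step 1.5 h, 37 °C, antibody labelling 20 min, ice.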
Rce1 inh: yeast Ras-converting enzyme inhibition; yeast membranes, quenched prenylated peptide cleavage fluorescence; calls only; hit rate 0.27% among 290,000; AID 2563;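 active = fall in fluorescence gain of 50% or more versus controls, with final raw signal at or below 3038400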;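 also: plate controls were neutral control wells for no effect and wells lacking membranes for full effect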
Target sequence (Q03530 whole entry, looked up): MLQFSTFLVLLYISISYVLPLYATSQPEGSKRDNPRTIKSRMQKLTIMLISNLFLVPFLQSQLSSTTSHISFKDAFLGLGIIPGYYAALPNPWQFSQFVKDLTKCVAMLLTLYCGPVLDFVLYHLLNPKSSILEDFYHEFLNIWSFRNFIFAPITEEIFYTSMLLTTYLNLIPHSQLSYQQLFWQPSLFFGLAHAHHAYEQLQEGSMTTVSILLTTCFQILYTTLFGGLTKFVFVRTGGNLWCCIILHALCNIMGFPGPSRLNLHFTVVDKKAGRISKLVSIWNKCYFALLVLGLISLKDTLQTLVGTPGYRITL
MEKK2wt PB1 HTS: raises or lowers MEK5 binding to wildtype human MEKK2 PB1 domain | Q9Y2U5 | bead flow cytometry, Alexa488-MEK5 binding to MEKK2 WT; actives lie on both sides | binding response (% of control), % at 10 µM | hit rate 1.1% among 290,000 | AID 1531; in the data active = binding response below about 67% or above about 130%
UCH37 DUB inh: human UCH37 deubiquitinating enzyme inhibition. Q9Y5K5. purified proteasome/UCH37, Ub-AMC cleavage fluorescence. inhibition, % (no concentration beside the values). AID 588478. hit rate 0.33% among 330,000;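 active = mean inhibition over replicate wells above about 20%, limit read from the data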;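 also: 0% = compound-free wells with enzyme and 100% = wells lacking proteasome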
Target sequence (Q9Y5K5 whole entry, looked up): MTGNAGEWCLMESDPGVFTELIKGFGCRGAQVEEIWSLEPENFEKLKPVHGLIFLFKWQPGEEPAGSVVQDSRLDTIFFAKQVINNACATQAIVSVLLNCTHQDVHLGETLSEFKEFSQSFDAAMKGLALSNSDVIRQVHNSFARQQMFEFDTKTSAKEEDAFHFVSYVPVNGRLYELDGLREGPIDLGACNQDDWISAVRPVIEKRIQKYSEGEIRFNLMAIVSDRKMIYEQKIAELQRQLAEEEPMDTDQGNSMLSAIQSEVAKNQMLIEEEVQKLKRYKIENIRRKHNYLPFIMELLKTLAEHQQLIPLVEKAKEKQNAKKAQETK
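Assay system: Proteasome-bound UCH37. Buffer or medium: pH 7.4 Tris-HCl (50 mM) with ovalbumin, ATP-MgCl2, DTT. Incubation: 30 min preincubation with enzyme, 25 min cleavage at room temperature. Measured by: fluorescence, ex 355 nm, em 460 nm. Read-out basis: percent inhibition. Control set: wells without proteasome as full block, compound-free enzyme plus substrate as uninhibited.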
MEKK2wt confirm: raises or lowers MEK5 binding to wildtype human MEKK2, retest | binding response (% of control), % at 10 µM | hit rate 2.4% among 5,900 | shares compounds with MEKK3 PB1 HTS | bead flow cytometry, Alexa488-MEK5 binding to MEKK2 WT; actives lie on both sides; in the data active = binding response below about 16% or above about 210%; inactive = in between
MEKK2mut confirm: signal of MEK5 binding to mutant human MEKK2, retest. shares compounds with MEKK3 PB1 HTS. bead flow cytometry, Alexa488-MEK5 binding to MEKK2 mutant. AID 1893. percent response, % at 10 µM. hit rate 2% among 5,900; in the data active = percent response mostly above about 71%, no sharp cut-off; inactive = mostly below about 38%;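 also: higher means compound restores mutant binding toward wildtype level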
MEKK3 confirm: confirmation of inhibitors of MEK5 binding to human MEKK3. shares compounds with MEKK3 PB1 HTS. hit rate 1.8% among 5,900. bead flow cytometry, Alexa488-MEK5 binding to MEKK3; active compounds read low. binding response (% of control), % at 10 µM;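 active = binding response below 72% of control, or above a set upper limit, though filed actives all read lower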;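 also: 100% = DMSO only wells and 0% = binding blocked by excess unlabeled MEK5; lower values mean stronger disruption of MEK5 binding to MEKK3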
* marks the source's active call; other numbers are inactive results; i = inactive; ? = inconclusive; · = no result shown; [ ] = another dose, or the depositor's remark.

SMILES	MEKK3 PB1 HTS	MEKK2mut PB1 HTS	T cell HTS	Rce1 inh	MEKK2wt PB1 HTS	UCH37 DUB inh	MEKK2wt confirm	MEKK2mut confirm	MEKK3 confirm
CNC(=O)/C=C/c1cccc(C(F)(F)F)c1	73*[inhibitor]	-1	290	i	90	1	99	0	101
CC(=O)NC(C)(C)C1CC=C(C)C(=NO)C1 (stereo not given)	·	·	·	·	·	1	·	·	·
COC(=O)c1nn(-c2ccccc2)c(Sc2ccc(OC)cc2)c1C=NO	·	·	·	·	·	-2	·	·	·
CCOC(=O)NN1C(=O)c2ccccc2NC1c1ccccc1 (stereo not given)	149*	1	417	i	105	-457	119	15	107
O=C(COc1ccccc1)NCC(c1ccco1)N1CCCCC1 (stereo not given)	·	·	178	i	·	0	·	·	·
Cc1cc([N+](=O)[O-])ccc1-c1ccc(C=NNC(=O)Cc2ccccc2)o1	·	·	·	·	·	3	·	·	·
Cn1nc(C(F)(F)F)c(-c2ccc(Br)cc2)c1NC(=O)Nc1ccc(F)cc1F	133*	31	215	i	138*	4	110	2	102
CCCCN1C(=O)/C(=C/C=C2\Oc3ccccc3N2CC)SC1=S	69*[inhibitor]	-13	·	i	35*[inhibitor]	6	40	-38	79
O=C(NCc1ccccc1)C(c1ccco1)N(C(=O)c1ccccn1)c1ccccc1 (stereo not given)	101	0	584	i	104	3	·	·	·
CC(C)CNC(=O)COC(=O)CNC(=O)c1cc(Cl)cc([N+](=O)[O-])c1	149*	0	336	i	105	3	104	9	109
COc1cc(-c2nc3ccccc3s2)ccc1O	94	-6	796	?	92	-163	·	·	·
CC(C)(C)c1ccc(OCCCCCCN2CCNCC2)cc1	·	·	521	·	·	3	·	·	·
COc1ccc(NC(=O)c2cn(CCC#N)nc2-c2cccs2)cc1	140*	1	323	i	108	1	104	4	104
O=C(NC1CCCC1)c1ccccc1OCc1ccccc1	63*[inhibitor]	-3	87	i	84	5	145	25	111
Cc1ccc(NC(=O)C2(c3cccs3)CCOCC2)cc1C	69*[inhibitor]	-1	307	i	96	0	97	-2	98
COC(C/C=C\[C@@H](O)[C@@H](C)OCc1ccccc1)OC	98	-1	187	i	99	0	·	·	·
CC(=O)c1cccc(NC(=O)C(C)OC(=O)CCC2CCCCC2)c1 (stereo not given)	·	·	i	i	·	4	·	·	·
COc1ccc(C=NNc2ccccc2)cc1Cn1nc(C)c([N+](=O)[O-])c1C	·	·	·	·	·	6	·	·	·
N#CNC(=Nc1cccc(F)c1)SCc1cccc(F)c1	136*	1	236	i	107	3	105	2	100
Cc1ccc(CN2C(=O)CCC2C(=O)N2CCN(c3ccccc3)CC2)cc1 (stereo not given)	4.0*[inhibitor]	-46	358	i	6.0*[inhibitor]	5	108	10	106
CCCCCOc1ccc2oc(=O)c3c(c2c1)CCCN3C(=O)CN1CCCC(C(=O)OCC)C1 (stereo not given)	2.0*[inhibitor]	-14	194	i	2.0*[inhibitor]	-1	96	-2	102
CC(C)(C)c1ccc(/C=N/NC(=O)c2ccccn2)cc1	87	86*	721	i	·	·	108	4	105
COc1ccc(-c2nsc3c(N4CCN(S(=O)(=O)c5ccccc5F)CC4)ncnc23)cc1	71*[inhibitor]	-14	252	i	80	-36	101	-5	100
Cc1ccc2[nH]c(=O)c(CN(Cc3cccs3)C(=S)NCC3CCCO3)cc2c1 (stereo not given)	138*	0	556	i	99	5	104	4	107
Cc1nc2cc(NC(=O)N3CC4(C)CC3CC(C)(C)C4)ccc2n1C (stereo not given)	2.0*[inhibitor]	-29	213	i	-2.0*[inhibitor]	0	106	4	101
SMILES	MEKK3 PB1 HTS	MEKK2mut PB1 HTS	T cell HTS	Rce1 inh	MEKK2wt PB1 HTS	UCH37 DUB inh	MEKK2wt confirm	MEKK2mut confirm	MEKK3 confirm
COc1ccc(C(c2nnnn2CC2CCCO2)N2CCN(c3cccc(C)c3C)CC2)cc1 (stereo not given)	122*	15	272	i	116	4	106	2	107
COc1cccc(C=NNC(=O)c2ccc([N+](=O)[O-])cc2Cl)c1O	·	·	·	·	·	-1	·	·	·
C/C(C=NNC(=O)c1cc(-c2ccccc2)nc2ccccc12)=C\c1ccco1	·	·	·	·	·	-8	·	·	·
CCN(CC)CCNC(=O)c1cn(CCOC)c(=O)c2c1c1ccccc1n2C	102	11	227	i	112	-119	·	·	·
COc1cccc2cc(C(=NO)c3ccc(Br)cc3)oc12	·	·	·	·	·	4	·	·	·
CC(=NNC(=O)Cc1csc(N2CCOCC2)n1)c1ccc(Cl)c(Cl)c1	·	·	·	·	·	1	·	·	·
C(=NNc1nccs1)c1cccnc1	·	·	·	·	·	5	·	·	·
C/C(C=NN1CCN(c2ccc(Cl)cc2)CC1)=C\c1ccccc1	·	·	·	·	·	1	·	·	·
COc1ccc2c(C)c(C)c(=O)oc2c1OC	2.0*[inhibitor]	-26	507	i	0.0*[inhibitor]	-49	104	-1	101
CCOc1ccc(OCCCCOc2ccccc2C(C)=O)cc1	104	3	261	i	111	3	·	·	·
COc1cc(C=NNC(=O)COc2cc(C)cc(C)c2)ccc1OS(=O)(=O)c1ccc(C)cc1	·	·	·	·	·	2	·	·	·
CC1(OC(=O)C2CCCC2)C(=O)C=C2C=C(c3ccsc3)N(CCN3CCOCC3)C=C2C1=O (stereo not given)	120	4	·	i	146*	2	103	0	99
CCc1ccc(C(=O)NNc2ccc(S(N)(=O)=O)cc2)cc1	104	36	248	i	186*	3	101	-3	101
Cc1ccc(-c2nn3c(C)nnc3s2)cc1NC(=O)c1cccs1	102	5	294	i	98	0	·	·	·
